Compound activity: PubChem, several laboratories
STAT1 act = increases IFN-gamma driven STAT1 reporter signal. NIH 3T3 STAT1-luciferase reporter, luminescence; 100% = IFN-gamma alone, no compound. activation (% of control), % at 5.5 µM. 2.6% of 200,000 active. AID 932;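 active = activation above the screen-wide mean activation plus 3 SD, cut at about 130% in these data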;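 note: raw ratio to IFN-gamma control signal so 100% means no change and 0% no light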
STAT1 blocker = inhibitors of IFN-gamma induced STAT1 signaling; NIH 3T3 STAT1-luciferase reporter, luminescence; inhibition, % at 5.5 µM; 0.35% of 200,000 active; AID 920;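 active = inhibition above a set limit, the mean inhibition across all tested compounds plus 3 SD, cut at about 34% in these data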;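 note: 0% = IFN-gamma with DMSO and 100% = IFN-gamma with 300 µM nifuroxazide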
APP 5'UTR act = activates APP 5'UTR luciferase reporter | activation, % at 2 µM | SH-SY5Y APP 5'UTR luciferase reporter, luminescence; zero percent = DMSO vehicle wells | 1% of 190,000 active;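 active = activation above a set limit, based on mean plus 3 SD of controls, cut at about 140% in these data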
NF-kB neuron act = raises NF-kB expression in human neuronal cells; NF-kB reporter expression; stronger effect = higher value; fold change at 12.5 µM; AID 1239; 1.6% of 190,000 active; in the data active = fold change above about 3.3
STAT3 blocker = STAT3 signaling inhibition. U3A cells, IL-6 STAT3-luciferase reporter, luminescence; host cell line lacks STAT1. inhibition, % at 5.5 µM. 0.89% of 190,000 active. AID 862;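 active = inhibition above the mean inhibition across all screened compounds plus 3 SD, cut at about 44% in these data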;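 note: 0% = DMSO only wells and 100% = 100 µM nifuroxazide control wells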
STAT3 activator = STAT3 signaling activation; activation (% of control), % at 5.6 µM; 0.91% of 190,000 active; U3A cells, IL-6 STAT3-luciferase reporter, luminescence; 100% = signal with IL-6 EC80 alone; AID 871;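 active = activation above the screen-wide mean of compound activation plus 3 SD, cut at about 130% in these data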;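 note: 0% = background luminescence of wells with medium and substrate only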
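Material: human U3A cells carrying STAT3-luciferase construct. Measured by: reporter luminescence signal. Timing: compound 1 h, then IL-6 6 h at 37 °C.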
An asterisk follows results filed as active; . = no result given. Compounds with a hit are over-represented: about 4.9% of the library has one in this group of screens.

SMILES | STAT1 act | STAT1 blocker | APP 5'UTR act | NF-kB neuron act | STAT3 blocker | STAT3 activator
CC(C)=CC(=O)Nc1nnc(C)s1 | 109.7 | -7.9 | 52.2 | 1.29 | 5.5 | 98.1
O=C(/C=C/c1ccccc1)NC(=S)Nc1ccc2c3c(cccc13)CC2 | 100.8 | -0.9 | 5.7 | 1.13 | -15.9 | 111.9
Cc1ccc(-c2nnn3c2nc(NCCc2ccc(S(N)(=O)=O)cc2)c2ccccc23)cc1 | 96.3 | 4.1 | -3.8 | 0.87 | -26.8 | 122.6
O=C(Nc1ccccn1)c1ccco1 | 114.5 | -15.8 | 15.2 | 1.26 | 2.0 | 101.7
Cc1ccccc1C(=O)Nc1ccccn1 | 103.3 | -3.6 | -9.4 | 1.04 | 2.0 | 98.5
CC(=O)NS(=O)(=O)c1ccc(N=c2ssc3c2-c2ccc(C)cc2NC3(C)C)cc1 | 134.0* | -38.1 | -4.0 | 1.61 | 2.5 | 100.1
CCOC(=O)N1CCC(N2Cc3cccc(C(=O)Nc4cccc(F)c4)c3C2=O)CC1 | 93.8 | 6.1 | -4.3 | 0.49 | 22.0 | 89.6
Clc1cnc(N/N=C/c2cccs2)c(Cl)c1 | 133.9* | -37.6 | 69.6 | 2.05 | -5.7 | 107.5
O=C(COc1ccccc1)Nc1ccc(-c2nnc(-c3ccco3)o2)cc1 | 125.0 | -27.3 | 31.0 | 1.82 | 3.0 | 99.7
O=C(CCc1c[nH]c2ccccc12)N/N=C/c1ccc2c(c1)OCO2 | 117.9 | -21.5 | 13.6 | 1.2 | 13.7 | 96.8
O=C(c1ccccc1)N1CCCCC(S(=O)(=O)c2ccc3ccccc3c2)C1=O (centres undefined) | 108.6 | -9.3 | -6.5 | 0.93 | 15.6 | 91.4
COc1ccc(/C=C/C(=O)O/N=C(\N)c2ccccc2)cc1OC | 136.9* | -40.9 | 87.2 | 2.02 | 7.2 | 96.3
Cc1sc2c(c1C)C(=O)NC(c1cccc(O)c1)N2 (centres undefined) | 103.0 | -3.3 | 13.8 | 1.87 | -51.8 | 144.4*
Cc1occc1C(=O)Nc1cccc([N+](=O)[O-])c1 | 102.4 | -2.5 | 9.9 | 1.29 | 9.5 | 91.1
Cc1cc(NCCO)c2ccccc2n1 | 89.2 | 12.1 | 10.1 | 1.12 | 2.3 | 99.4
Cc1ccc(C(=O)Oc2ccccc2N2C(=O)C3C4CCC(C4)C3C2=O)cc1 (centres undefined) | 97.4 | 2.9 | 11.8 | 1.09 | 3.4 | 100.4
Cn1c(O)c(N=NC(=O)c2ccccc2O)c2ccccc21 | 129.5* | -33.8 | 216.1* | 3.15 | -23.7 | 124.7
CCOc1ccc(-n2nnnc2-c2nc3ccccc3s2)cc1 | 139.8* | -44.7 | 122.9 | 1.32 | 3.9 | 94.8
N/C(=N\OC(=O)c1ccc(Br)cc1)c1ccccc1 | 150.1* | -55.7 | 123.7 | 9.74* | 14.2 | 96.5
CC1(C)CC(=O)C(N=Nc2ccc(-c3ccccc3)cc2)=C(O)C1 | 105.0 | -3.6 | 136.9* | 2.28 | 15.5 | 90.8
Cc1ccsc1CNC12CC3CC(CC(C3)C1)C2 | 104.9 | -7.2 | -9.1 | 1.36 | 1.2 | 101.0
CC(C)c1cc(C(=O)Nc2cc(Cl)ccc2O)no1 | 97.3 | 2.9 | 138.6* | 8.61* | 4.4 | 100.8
CCCCOCCCNS(=O)(=O)c1ccccc1 | 106.7 | -7.4 | -4.3 | 1.25 | -2.8 | 106.3
CC(C)c1ccc(NC(=O)NN2CCOCC2)cc1 | 146.0* | -52.8 | 85.6 | 1.74 | 1.0 | 107.2
O=C(/C=C\Nc1ccccc1Br)c1ccc2c(c1)OCO2 | 24.1 | 81.9* | 147.7* | 5.96* | 86.9* | 27.3
SMILES | STAT1 act | STAT1 blocker | APP 5'UTR act | NF-kB neuron act | STAT3 blocker | STAT3 activator
Cc1nn2cc(-c3ccc(N)cc3)nc2s1 | 139.0* | -42.1 | 67.9 | 2.22 | -14.7 | 117.0
Cc1csc(NC(=O)c2ccc(C)o2)n1 | 115.3 | -17.1 | 69.1 | 2.09 | -3.5 | 105.2
CCOC(=O)Cc1nnc(Nc2cc(C)ccc2C)c2ccccc12 | 99.7 | -1.2 | -5.6 | 0.95 | 10.8 | 96.4
COc1ccc(CNC(=O)C(c2ccc(C)o2)N(Cc2cccs2)C(=O)Cc2cccs2)cc1 (centres undefined) | 103.8 | -4.1 | -8.9 | 0.36 | -2.9 | 103.3
COc1ccc(C2=C(Nc3ccc(C)cc3)c3ccccc3C2=O)cc1 | 96.0 | 4.5 | 9.1 | 1.39 | 2.4 | 97.9
Cc1[nH]c2ccccc2c1/C=N/NC(=O)Nc1ccccc1 | 131.1* | -30.9 | 48.7 | 1.09 | -49.4 | 147.6*
